Data set [1] is described as follows: Permeability of compound incubated for 4 hrs by PAMPA assay. It counts as ADME. The note with it: read-out: permeability. In outline: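 Artificial membrane permeation run 4 h at room temperature and quantified by UV plate reader. Apparent permeability calculated at pH 6.2.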
(In general: In PAMPA a lipid-coated filter parts donor from acceptor wells.)

Data set [2] is described as follows: Protein binding in mouse plasma at 1 ug/ml incubated for 4 hrs by LC-MS analysis. In kind it is ADME, cell-free. The note with it: at 1 µg/mL, read-out: PPB (converted). In outline: (§1)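 Equilibrium dialysis with 12–14 kDa cutoff membrane. Compound dissolved in DMSO and spiked into blank plasma at 1 μg/mL final. Plasma dialysed against phosphate buffer pH 7.4 at 37 °C, 5% CO2, 4 h. Compound in plasma and buffer measured by LC-MS/MS and % bound calculated.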

Data set [3] can be described thus: Protein binding in human plasma at 1 ug/ml incubated for 4 hrs by LC-MS analysis. It counts as ADME, cell-free. As to conditions: at 1 µg/mL, read-out: PPB (converted). In outline: as §1
The test system of data set [4] is CYP3A. Kind of data set: Inhibition of human liver microsomes CYP3A at 10 uM using testosterone as substrate in presence of NADPH preincubated for 30 mins followed by substrate addition and measured after 10 mins by LC/MS analysis. As to conditions: probe testosterone, time 40 min. In kind it is ADME, Microsome. The method, boiled down:
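Compound preincubated 0 or 30 min at 37 °C with human liver microsomes (0.5 mg protein/mL) in sodium–potassium phosphate buffer pH 7.4 with NADPH-regenerating system. Then diluted 10-fold into secondary buffer with testosterone 250 μM plus NADPH-regenerating system and incubated 10 min. Stopped with acetonitrile containing internal standard, centrifuged, LC-MS/MS. Value is the difference in % inhibition between 0- and 30-min preincubation.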
Background: Liver microsomes are a subcellular fraction often used to study metabolism.

Structures are written as SMILES.

The values that follow come from ChEMBL document CHEMBL4699644, “Discovery of a potent dual inhibitor of wild-type and mutant respiratory syncytial virus fusion proteins through the modulation of atropisomer interconversion properties” (Bioorg Med Chem, 2020).

One may read the inhibition as the relative decrease from the control value, in per cent.

As for `CN1CCNC(=O)COc2ccc(F)cc2C(=O)N2CCCC[C@H]2c2cc3nc([C@H]4C[C@@H](O)C4)cc1n3n2`, the Papp at 4 h in data set [1] turned out to be 28 ×10⁻⁶ cm/s. Take `Cc1ccc2c(c1)C(=O)N1CCCCC1c1cc3nc(N4CCC4)cc(n3n1)N(C)CCNC(=O)CO2` (stereo unspecified): the fraction unbound at 4 h, 1 ug/ml is 0.031 in data set [2] and 0.064 in data set [3]. Moreover, the inhibition at 10 min, 10 µM in data set [4] is 60.1%. In the same order, the values of `CN1CCNC(=O)COc2ccc(Cl)cc2C(=O)N2CCCC[C@H]2c2cc3nc([C@H]4C[C@H](O)C4)cc1n3n2` are 0.145, 0.093 and -1.4%. With `CN1CCNC(=O)COc2ccc(F)cc2C(=O)N2CCCC[C@H]2c2cc3nc(N4CC(N)C4)cc1n3n2`, the Papp at 4 h in data set [1] was found to be 3.3 ×10⁻⁶ cm/s. `CN1CCNC(=O)COc2ccc(F)cc2C(=O)N2CCCC[C@H]2c2cc3nc(N4CC[C@H](N)C4)cc1n3n2`: the Papp at 4 h in data set [1] stood at 0.3 ×10⁻⁶ cm/s.

`CN1CCNC(=O)COc2ccc(Cl)cc2C(=O)N2CCCCC2c2cc3nc(N4CCC4)cc1n3n2` (stereo unspecified): the inhibition at 10 min, 10 µM in data set [4] is -2.9%. In the case of `CN1CCNC(=O)COc2ccc(F)cc2C(=O)N2CCCC[C@H]2c2cc3nc(N4CCC4)cc1n3n2`, the values for the fraction unbound at 4 h, 1 ug/ml in data set [2] and in data set [3] were 0.02 and 0.13, respectively. Moreover, in data set [1], the Papp at 4 h amounted to 80 ×10⁻⁶ cm/s. The inhibition at 10 min, 10 µM in data set [4] is -4.7%. As for `CNC1CN(c2cc3n4nc(cc4n2)[C@@H]2CCCCN2C(=O)c2cc(F)ccc2OCC(=O)NCCN3C)C1`, the Papp at 4 h in data set [1] came to 5.9 ×10⁻⁶ cm/s. As for `CN1CCNC(=O)COc2ccc(F)cc2C(=O)N2CCCC[C@H]2c2cc3nc([C@H]4C[C@H](O)C4)cc1n3n2`, in data set [1], the Papp at 4 h stood at 27 ×10⁻⁶ cm/s. Further, the inhibition at 10 min, 10 µM in data set [4] was determined as 0.4%. With `CN1CCNC(=O)COc2ccc(F)cc2C(=O)N2CCCC[C@H]2c2cc3nc(N4CC(O)C4)cc1n3n2`, in data set [1], the Papp at 4 h was 8 ×10⁻⁶ cm/s. For `Cc1ccc2c(c1)C(=O)N1CCCC[C@H]1c1cc3nc([C@H]4C[C@H](O)C4)cc(n3n1)N(C)CCNC(=O)CO2`, the results for the fraction unbound at 4 h, 1 ug/ml in data set [2] and in data set [3] were 0.222 and 0.112, respectively. For the same compound, the inhibition at 10 min, 10 µM in data set [4] came to 57%.
